Reference: publication PMC7392372 (Bioorganic & medicinal chemistry letters, 2018)

What was measured:
BRD4 (BD1,2) = BRD4 (BD1,2) (Homo sapiens, UniProt O60885); test: BROMOScan competitive binding affinity, BRD4; details: for fold improvement in Kd values: relative to smaller 2-substitutions (13, 14); for fold decrease of potency in binding affinity (Kd): relative to 17
[1] = Pharmacokinetics in CD-1 mice; format: in vivo; details: po 10 mg/kg, n=3
Method in brief: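 CD-1 mice received a single 10 mg/kg oral dose, n = 3. AUC0−∞ (h·ng/mL) was reported together with t1/2, Cmax, Vss, CLp and F%. For oral bioavailability, an intravenous arm dosed at 2 mg/kg was also run.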

fold improvement in Kd values (BRD4 (BD1,2)) | fold decrease of potency in binding affinity (Kd) (BRD4 (BD1,2)) | SMILES | further results
~ 20 fold | – | Cc1noc(C)c1-c1ccc2nc(N(C)CCN(C)C)nc(NCc3cccc(Cl)c3)c2c1 [compound 15] | –
~ 20 fold | – | Cc1noc(C)c1-c1ccc2nc(N3CCN(C)CC3)nc(NCc3cccc(Cl)c3)c2c1 [compound 16] | –
– | ~ 12 fold | Cc1noc(C)c1-c1ccc2c(NCc3cccc(Cl)c3)nc(N3CCN(CCN(C)C)CC3)nc2c1 [compound 40] | –
– | – | CN(C)CCN1CCN(c2nc(NCc3cccc(Cl)c3)c3cc(-c4ccc(=O)n(C)c4)ccc3n2)CC1 [compound 48] | AUC0−∞ [1]: no exposure
– | ~ 9 fold | Cc1noc(C)c1-c1ccc2nc(N3CCN(CCN(C)C)CC3)nc(NCc3ccc(Cl)cc3)c2c1 [compound 51] | –
– | 2–3 fold | Cc1noc(C)c1-c1ccc2nc(N3CCN(CCN(C)C)CC3)nc(N(C)Cc3cccc(Cl)c3)c2c1 [compound 57] | –
